Experimental data published in ChEMBL document CHEMBL1212871, “Lipophilic phenolic antioxidants: correlation between antioxidant profile, partition coefficients and redox properties” (Bioorg Med Chem, 2010).

Columns and labels:
[1] = Redox potential at pH 7.3 by differential pulse and cyclic voltametry; type: physicochemical
Procedure, shortened: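 Glassy carbon working electrode, potentials vs Ag/AgCl. 0.1 mM compound (diluted from 10 mM ethanol stock) in pH 7.3 phosphate supporting electrolyte, made from 0.2 M K2HPO4 and KH2PO4. Differential pulse voltammetry was run at 5 mV s^-1. Cyclic voltammetry was run at 50 mV s^-1, with scan rates of 10–100 mV s^-1 also examined.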

[2] = Antioxidant activity assessed as inhibition of AAPH-induced lipid peroxidation in liposomes measured as Trolox equivalent antioxidant capacity; type: functional; details: Liposome
Procedure, shortened: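 Egg phosphatidylcholine LUVs (0.80 mM final) holding a radical-sensitive fluorescent probe were mixed with polyphenol (1.50, 7.50, 15.00 µM final; 1.5% ethanol) and shaken 10 min at 37 °C. Peroxidation was then started with 15.00 mM AAPH. Fluorescence (ex 360/40, em 460/40 nm) was read at 37 °C for 3 h. TEAC = (AUC compound − AUC control)/(AUC Trolox − AUC control). Run in duplicate.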

[3] = Antioxidant activity assessed as ratio of IC50 for Trolox to compound for ABTS radical scavenging activity after 5 mins by TEAC assay; type: functional
Procedure, shortened: (§1)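 Six ethanolic compound solutions (1.5 × 10^-5 to 15 × 10^-5 M) were made in duplicate, and 20 µL of each was added to 180 µL ABTS•+ in quadruplicate. Absorbance was read every 5 min over 20 min; ethanol blank = 100% radical. Radical % against concentration at 5 or 20 min was fitted by second-degree polynomial through 100%. TEAC = Trolox IC50 / compound concentration giving 50% bleaching.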

[4] = Antioxidant activity assessed as ratio of IC50 for Trolox to compound for ABTS radical scavenging activity after 20 mins by TEAC assay; type: functional; procedure, shortened: as §1
[5] = system: Radical scavenging activity; assay: Antioxidant activity assessed as ratio of IC50 for Trolox to compound for DPPH radical scavenging activity by TEAC assay; type: functional
Procedure, shortened: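 DPPH• (180 µL) received 20 µL ethanolic compound, six concentrations of 1.5 × 10^-5 to 15 × 10^-5 M, prepared in duplicate and assayed in quadruplicate. Absorbance was read every minute for 10 min, then every 5 min for 50 min; ethanol blank = 100% radical. 60-min data were fitted by second-degree polynomial through 100%. TEAC = Trolox IC50 / compound concentration giving 50% bleaching.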

CCCCCCOC(=O)CCc1ccc(O)c(O)c1 [HEXYLHYDROCAFFEATE] showed a Redox potential [1] of 0.125 V, a Ratio [2] of 3.49 and a Ratio IC50 [3] of 0.96. It also gave a Ratio IC50 [4] of 0.96 and a Ratio IC50 [5] of 0.99.
Work on CCCCCCNC(=O)/C=C/c1ccc(O)c(OC)c1 [FERULOYLHEXYLAMIDE] yielded a Redox potential [1] of 0.322 V and a Ratio [2] of 1.22.
Work on COc1cc(/C=C/C(=O)O)ccc1O [FERULATE] yielded a Redox potential [1] of 0.35 V and a Ratio [2] of 0.79.
CCCCCCOC(=O)/C=C/c1ccc(O)c(OC)c1 [HEXYLFERULATE] gave a Redox potential [1] of 0.328 V and a Ratio [2] of 1.13.
Compound O=C(O)CCc1ccc(O)c(O)c1 [DIHYDROCAFFEIC ACID] has a Redox potential [1] of 0.139 V, a Ratio [2] of 1.75 and a Ratio IC50 [3] of 1.16. The Ratio IC50 [4] was 1.41 and the Ratio IC50 [5] was 2.05.
CCCCCCOC(=O)CCc1ccc(O)c(OC)c1 [HEXYLHYDROFERULATE] showed a Redox potential [1] of 0.434 V and a Ratio [2] of 0.57.
Work on CCCCCCNC(=O)CCc1ccc(O)c(OC)c1 [HYDROFERULOYLHEXYLAMIDE] yielded a Redox potential [1] of 0.388 V and a Ratio [2] of 0.68.
COc1cc(CCC(=O)O)ccc1O [DIHYDROFERULIC ACID] gave a Redox potential [1] of 0.41 V and a Ratio [2] of 0.22.
For CCCCCCNC(=O)CCc1ccc(O)c(O)c1 [HYDROCAFFEOYLHEXYLAMIDE], the Redox potential [1] was 0.125 V, the Ratio [2] was 2.08 and the Ratio IC50 [3] was 1.01. The Ratio IC50 [4] was 1.02 and the Ratio IC50 [5] was 1.
CCCCCCNC(=O)/C=C/c1ccc(O)c(O)c1 [CAFFEOYLHEXYLAMIDE] showed a Redox potential [1] of 0.162 V, a Ratio [2] of 2.41 and a Ratio IC50 [3] of 1.04. The Ratio IC50 [4] was 1.05 and the Ratio IC50 [5] was 1.11.
Work on O=C(O)/C=C/c1ccc(O)c(O)c1 [CAFFEIC ACID] yielded a Redox potential [1] of 0.183 V, a Ratio [2] of 2.23 and a Ratio IC50 [3] of 1.14. It also gave a Ratio IC50 [4] of 1.27 and a Ratio IC50 [5] of 1.29.
In the case of CCCCCCOC(=O)/C=C/c1ccc(O)c(O)c1 [HEXYLCAFFEATE], the Redox potential [1] is reported as 0.175 V, the Ratio [2] is reported as 3.55 and the Ratio IC50 [3] is reported as 0.91. It also gave a Ratio IC50 [4] of 0.93 and a Ratio IC50 [5] of 0.97.
